The record followed here is ChEMBL document CHEMBL3352512, “Thiazolidone derivatives as inhibitors of chikungunya virus” (Eur J Med Chem, 2015).

Data set [1] deals with Chikungunya virus. Description: Antiviral activity against Chikungunya virus LR2006_OPY1 infected in african green monkey Vero cells assessed as reduction in virus-induced cytopathogenicity at 100 ug/mL after 3 days by cell titer-blue fluorescent assay. Type of data set: functional, cell-based. On the technique in general: Damage to the host cells serves as the signal in cytopathic effect assays.

Data set [2] in a line: Cytotoxicity against african green monkey Vero cells assessed as reduction in cell viability after 72 hrs by cell titer-blue fluorescent assay. Type of data set: cell-based. The conditions noted are these: chlorocebus sabaeus. The method in brief: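 Uninfected Vero (CCL-81) cells were seeded at 1 × 10^5 cells/mL, grown for 24 h at 37°C with 5% CO2, then exposed to compound at 4 to 4000 µg/mL for 72 h. CellTiter-Blue was added for 2 h in the dark, and fluorescence was read at 560/590 nm. Viability is given as % of control, from at least three repeats.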
(Alamar Blue is a resazurin reagent that responds to reducing activity.)

The test system of data set [3] is Chikungunya virus. Nature of the data set: Antiviral activity against Chikungunya virus LR2006_OPY1 infected in african green monkey Vero cells assessed as reduction in virus-induced cytopathogenicity after 3 days by cell titer-blue fluorescent assay. The format is functional, cell-based. As to conditions: 72 h.

The term CC50 denotes the concentration at which the toxic effect on the cells reaches its halfway point. For orientation: IC50 means the concentration at which inhibition is half-maximal.

Molecules are shown by their SMILES. Active and inactive are the calls of the source. No cut-off for these calls is given here.

Take `COc1ccc(/C=C2\SC(=S)NC2=O)cc1`: the inhibition entry in the data set with Chikungunya virus [1] is “inactive”. Further, the CC50 at 72 h in data set [2] was > 100 µM.
In the case of `O=C1NC(=S)S/C1=C\c1cccs1`, the inhibition result in the data set with Chikungunya virus [1] was “inactive”. Moreover, the CC50 at 72 h in data set [2] was > 100 µM.
Consider `O=C1NC(=S)S/C1=C\c1ccccc1[N+](=O)[O-]`, for which the inhibition entry in the data set with Chikungunya virus [1] was “inactive”. The half-maximal cytotoxic concentration (CC50) at 72 h in data set [2] is > 100 µM.
On to `NC1=NC(=O)/C(=C/c2ccccc2[N+](=O)[O-])S1`, for which the IC50 in the data set on Chikungunya virus [3] was found to be 40.1 µM. Besides, the half-maximal cytotoxic concentration (CC50) at 72 h in data set [2] was > 100 µM.
Take `N=C1NC(=O)/C(=C/c2ccc(O)cc2)S1` [MIRIN]: the inhibition result with Chikungunya virus [1] was “inactive”. In addition, in data set [2], the CC50 at 72 h was > 100 µM.
In the case of `O=C1NC(=S)S/C1=C\c1ccc2ccccc2c1`, the IC50 in the data set on Chikungunya virus [3] was found to be 3.6 µM. In addition, in data set [2], the CC50 at 72 h is > 100 µM.
On to `O=C1NC(=S)S/C1=C\c1ccc(Cl)cc1`, for which, in the data set on Chikungunya virus [1], the inhibition result is “inactive”. Further, in data set [2], the 50% cytotoxic concentration (CC50) at 72 h is > 100 µM.
Take `O=C1NC(=S)S/C1=C\c1ccc(O)cc1`: in the data set with Chikungunya virus [1], the inhibition result was “inactive”. Further, the CC50 at 72 h in data set [2] was > 100 µM.
For `CN(C)c1ccc(/C=C2\SC(=S)NC2=O)cc1` the same measures were “inactive” and > 100 µM.
